Sampled rows, rich in hits. Any-hit rate of the full collection: about 3.1%.
GPR7 antag: blocks human GPR7 receptor signaling; P48145; GPR7-expressing cells, fluorescence antagonist assay; inhibition, % at 4.4 µM; 290,000 compounds, 1.1% hits; in the data active = inhibition above about 16%, passing the limit was not always enough;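 note: cells stimulated with the agonist NPW; 0% = agonist with vehicle and 100% = vehicle without agonist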
OX1R antag-1: blocks the human orexin 1 receptor; O43613; OX1R-expressing cells, FRET antagonist read-out; inhibition, % at 6.6 µM; 330,000 compounds, 1.8% hits; AID 485270; in the data active = inhibition mostly above about 38%, no sharp cut-off; inactive = mostly below about 40%;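 note: 0% = agonist challenge alone and 100% = reference antagonist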
Target sequence (O43613 whole entry, looked up): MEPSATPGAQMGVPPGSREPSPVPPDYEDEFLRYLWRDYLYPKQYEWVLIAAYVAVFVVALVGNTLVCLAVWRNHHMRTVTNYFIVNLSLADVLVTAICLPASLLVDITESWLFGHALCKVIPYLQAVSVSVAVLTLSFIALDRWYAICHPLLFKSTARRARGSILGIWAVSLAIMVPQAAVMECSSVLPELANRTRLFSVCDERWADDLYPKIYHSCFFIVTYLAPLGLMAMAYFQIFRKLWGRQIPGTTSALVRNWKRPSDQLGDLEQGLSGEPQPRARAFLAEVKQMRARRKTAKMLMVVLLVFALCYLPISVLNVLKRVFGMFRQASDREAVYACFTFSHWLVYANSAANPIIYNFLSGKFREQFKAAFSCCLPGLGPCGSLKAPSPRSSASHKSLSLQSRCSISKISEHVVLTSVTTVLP
GalR3 antagonist: antagonists of human GalR3. 360,000 compounds, 0.44% hits. O60755. AID 651719. inhibition, % at 3 µM. HEK293 GalR3-CNG cAMP membrane potential fluorescence; galR3 body fused to GalR1 C-terminus;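 active = inhibition above the screen-wide average plus 3 SD, cut at about 13% in these data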;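 note: forskolin and galanin both at EC90 stimulate the cells; cAMP rise reported by CNG channel membrane potential dye signal; 0% = forskolin plus galanin with DMSO and 100% = forskolin alone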
CHO parental Ca: counter-screen: ATP calcium response change in parental CHO cells; 330,000 compounds, 0.63% hits; parental CHO-K1, ATP-induced calcium, Fluo-8 fluorescence; AID 463079; inhibition, % at 5.6 µM;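 active = inhibition above that plate's mean sample inhibition plus 3 SD, cut at about 26% in these data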;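 note: 0% = ATP-challenged DMSO wells and 100% = DMSO wells without ATP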
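Assay system – parental CHO cells · Reagent – ATP stimulus · Detection – intracellular calcium via Fluo-8 no-wash fluorescent dye · Evaluation – percent inhibition of ATP-evoked calcium rise, normalized to controls · Controls – ATP wells versus no-ATP DMSO wells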
OX1R antag-2: antagonists of human orexin 1 receptor. CHO/OX1R cells, Fluo-8 calcium fluorescence, orexin A. inhibition, % at 5 µM. 330,000 compounds, 0.43% hits;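 active = inhibition above its plate's threshold, mean inhibition of all tested compounds on the plate plus 3 SD, cut at about 37% in these data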;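 note: 0% = orexin A challenge wells and 100% = SB-334867-A antagonist wells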
* marks the source's active call; other numbers are inactive results; . = no result shown.

SMILES	GPR7 antag	OX1R antag-1	GalR3 antagonist	CHO parental Ca	OX1R antag-2
CC(C)c1ccc(NC(=O)C2Cc3c(-c4ccc(Cl)cc4)ccnc3O2)cc1 (centres undefined)	.	.	-3	.	.
CC(NC(=O)CCNS(=O)(=O)c1cccc2nsnc12)c1ccccc1 (centres undefined)	-6	69*	-8	-12	-9
N=C(N)c1ccc(Cl)cc1	-9	11	-2	3	-8
COc1ccccc1Cc1c(-c2cccc(Cl)c2)nc2c3ccccc3ccn12	.	.	-7	.	.
Cc1nc(N2CCOCC2)c2c(C)c(C(=O)Nc3ccc(F)cc3Cl)sc2n1	-10	-2	14*	-10	-50
Cc1csc(=O)n1CCC(=O)OCC(=O)Nc1cc(Cl)ccc1[N+](=O)[O-]	.	53*	-4	-8	-18
Cc1ccc(NC(=O)NCCN2CCCCC2)cc1	-18	0	-4	-16	-24
Cc1ccc(CN2C(=O)c3ccccc3C2c2nnnn2C(C)C)cc1 (centres undefined)	.	.	0	.	.
CCN(CC)C(=O)CCCc1c[nH]c2ccccc12	13	18	-5	3	-18
Cc1cccc(N(C)S(=O)(=O)c2cccc3nsnc23)c1	-10	27	0	-14	-23
O=C(CN1C(=O)CC(c2ccccc2)Sc2ccccc21)NCC1CCCO1 (centres undefined)	-11	6	-5	-4	-9
COc1cc(/C=C/C(=O)NC(=O)c2ccccc2O)ccc1OC(C)=O	-13	66*	-2	-13	4
COc1cc2ccccc2cc1C(=O)OCc1nc2ccsc2c(=O)[nH]1	.	35*	-5	-22	-7
Cc1c(C(=O)Nc2ccc3c(c2)OCO3)oc2ccccc12	-9	73*	-2	-22	-1
COc1ccc(CN2C(=O)c3ccccc3C2C(=O)NCCc2ccccc2)c(OC)c1 (centres undefined)	-7	14	6	-14	-32
Cc1cccc(C(=O)n2c(=S)nc3cc(C)ccn32)c1	-5	41*	-3	-12	-6
O=C(Nc1ccc(-n2nncc2-c2ccco2)cc1)c1cc2ccccc2oc1=O	-12	10	.	54*	-13
CN(CC(=O)Nc1ccc(F)c(F)c1)S(=O)(=O)c1cccc2nsnc12	6	63*	-2	-6	-14
CCc1nc(Nc2ccc(F)cc2)c2oc3ccccc3c2n1	-25	0	-12	-33	-46
CCOc1ncccc1C(=O)Nc1ccc2nc(C)sc2c1	-5	76*	-10	-6	-4
CC(NC(=O)CN1C(=O)c2ccccc2C1=O)c1ccccc1 (centres undefined)	2	13	-9	-5	5
Cc1ccccc1-n1nc2c(c1NC(=O)c1cc3ccccc3oc1=O)CS(=O)C2 (centres undefined)	-16	46*	.	-14	-14
COCC(C)n1c(SCC(=O)N2CCc3ccccc3C2)nc2ccccc2c1=O (centres undefined)	-5	70*	-3	-21	-25
O=C1OC(Nc2ncccn2)c2ccccc21 (centres undefined)	-6	6	-5	-4	-4
O=C1CCCc2c1nc(-c1ccc(F)cc1)n2O	-3	6	-1	-17	-9
SMILES	GPR7 antag	OX1R antag-1	GalR3 antagonist	CHO parental Ca	OX1R antag-2
CCOC(=O)CCC(NC(=O)c1ccc(Nc2nc3ccccc3nc2C(=O)OCC)cc1)C(=O)OCC (centres undefined)	.	.	-6	.	.
O=C(Nc1ccc(OC(F)(F)C(F)F)c(NC(=O)c2ccc(F)cc2)c1)c1ccc(F)cc1	-13	65*	-6	7	28
COC(=O)C[C@@H]1CC[C@H](NC(=O)Nc2ccc(F)cc2)[C@@H](CO)O1	.	.	-7	.	.
Clc1ccc(-c2nc3c4ccccc4ccn3c2CC2CCCCC2)cc1	.	.	-4	.	.
O=c1c2ccccc2c2ccccc2c(=O)n1Nc1ccccc1	.	.	-6	.	.
CN(CC(=O)Nc1cccc(S(=O)(=O)N2CCOCC2)c1)CC(=O)Nc1ccc(Cl)c(C(F)(F)F)c1	.	25	-5	49*	38
Cc1cccc(C)c1OCC(O)CN1CCc2ccccc2C1 (centres undefined)	.	12	-2	-8	-29
Cc1ccc(NC(=O)OC(C)N2CCCCC2)cc1NC(=O)OC(C)N1CCCCC1 (centres undefined)	.	.	-1	.	.
CCOc1c(O)ccc(/C=C2\SC(=S)NC2=O)c1[N+](=O)[O-]	18	50*	-5	-4	-23
COc1ccc(CNC(=O)COC(=O)c2cc(-c3cccs3)nc3ccccc23)cc1OC	1	48*	-2	-10	10
CCC(C)(C)NC(=O)c1ccc2c(c1)S(=O)(=O)c1ccccc1C2=O	-2	61	-2	-22	-37
Cn1c2ccccc2c2cc(/C=N/NC(=O)c3cc(O)cc(O)c3)ccc21	-16	74*	-2	-8	14
Fc1ccccc1Nc1ncnc2c1nnn2Cc1ccccc1	34	2	-15	-7	-6
COCCCNC(=S)N1CCN(c2nc(-c3ccc(Cl)cc3)cs2)CC1	.	.	-7	.	.
Cc1ccc(C)n1-n1c(C)nc2sc(-c3ccccc3)cc2c1=O	9	57	0	39*	27
c1ccc(CN2CCC(Nc3nc(-c4cccs4)nc4ccccc34)CC2)cc1	20*	7	-10	-16	-3
CCOC(=O)C1=C(C)NC(C)=C(C(=O)OCC)C1C(=O)OCC(=O)NCc1ccccc1OC	.	45*	3	-17	11
CSc1cccc(NC(=O)/C=C/c2ccccc2)c1	2	26	0	-23	-16
Cc1cccc(OCc2nnc(SCC(=O)N(C(C)C)C(C)C)n2Cc2ccco2)c1C	-4	36*	-5	-36	8
Cc1ccc(NC(=O)CCS(=O)(=O)c2cccc3nonc23)cc1	-7	42	-4	-9	-10
C[C@H](CO)N1C[C@H](C)[C@@H](CN(C)C(=O)NC2CCCCC2)OCc2cn(nn2)CCCC1=O	.	.	-4	.	.
COc1ccc(CCNC(=O)c2ccc(=O)[nH]n2)cc1OC	4	4	0	40*	-3
Nc1c(Cl)ncnc1N/N=C/c1cccc(O)c1	-12	72*	8	-10	-15
COc1ccccc1CCNC(=O)c1cnn2c(C(F)F)cc(C)nc12	-1	23	3	-16	-45
COc1cccc(N2CCN(c3ccc(N4C(=O)CCC4=O)cc3[N+](=O)[O-])CC2)c1	-3	38	-7	33*	28
